Results taken from ChEMBL document CHEMBL2401708, “Superior anticancer activity of halogenated chalcones and flavonols over the natural flavonol quercetin” (Eur J Med Chem, 2013).
Calls of active or inactive are those of the source. The rule behind the calls is not given here.

Assays:
HCT-116 [1] = assay: Cytotoxicity against human HCT116 cells assessed as cell viability at 15 uM after 48 hrs by MTT assay relative to control; type: functional; settings: HCT-116, 48 h, read-out: Activity
In short: (§1)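 HCT116 cells seeded in 24-well plates two days prior, treated 48 h in fresh complete medium (DMSO ≤0.5% v/v; DMSO-only control); MTT 0.5 mg/ml final added for last hour, formazan dissolved in DMSO:ethanol 50:50, A570 minus A690; viability as % of control; IC50 from 2.5–20 range dose-response; mean ± SEM of 4 independent experiments.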

HCT-116 [2] = assay: Cytotoxicity against human HCT116 cells assessed as cell viability at 10 uM after 48 hrs by MTT assay relative to control; type: functional; settings: HCT-116, 48 h, read-out: Activity; in short: as §1
HCT-116 [3] = assay: Cytotoxicity against human HCT116 cells assessed as cell viability after 48 hrs by MTT assay; type: functional, cell-based; settings: HCT-116, 48 h; in short: as §1
HCT-116 [4] = assay: Cell cycle arrest in human HCT116 cells assessed as accumulation at S and G2/M phase at 15 uM after 48 hrs by flow cytometry analysis; type: functional, cell-based
In short: (§2)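 HCT116 cells (RPMI 1640, 6% FBS, 37 °C, 5% CO2) seeded two days ahead, exposed 48 h; floating plus attached cells collected by trypsinization, fixed in 70% ethanol at 4 °C 15 min, stained with PI/RNase A at 37 °C 15 min; ≥40 000 single cells counted by flow cytometry; phases fitted by Watson Pragmatic model; 3 independent experiments.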

HCT-116 [5] = assay: Induction of morphological changes in human HCT116 cells assessed as floating cells at 15 to 100 uM after 48 hrs by microscopic analysis; type: functional, cell-based
HCT-116 [6] = assay: Cytotoxicity against human HCT116 cells assessed as cell viability at 30 uM after 48 hrs by MTT assay relative to control; type: functional; settings: HCT-116, 48 h, read-out: Activity
In short: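 HCT116 cells grown in RPMI 1640 with 6% FBS, 0.1 mM sodium pyruvate and 10 mM HEPES at 37 °C in 5% CO2, seeded at 70 000 cells/mL two days before treatment. Exposure 48 h in fresh complete medium, DMSO ≤0.5% (v/v), DMSO-only controls. MTT (0.5 mg/ml final) added for the last hour, formazan dissolved in DMSO:ethanol 50:50, A570 minus A690. Viability given as % of control; mean ± SEM of 4 independent experiments; Student's t-test.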

HCT-116 [7] = assay: Induction of apoptosis in human HCT116 cells assessed as nuclear condensation after 48 hrs by fluorescence microscopic analysis; type: functional, cell-based
In short: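 After 48 h exposure, floating and attached cells harvested, fixed in 4% paraformaldehyde 15 min at room temperature, cytospun onto polylysine slides, Hoechst-stained; apoptotic fraction = condensed nuclei over total nuclei, >500 cells per slide counted by fluorescence microscopy; mean ± SEM of ≥3 independent experiments.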

HCT-116 [8] = assay: Cell cycle arrest in human HCT116 cells assessed as accumulation at S and G2/M phase at 10 to 15 uM after 48 hrs by flow cytometry analysis; type: functional, cell-based; in short: as §2
HCT-116 [9] = assay: Cell cycle arrest in human HCT116 cells assessed as accumulation at S and G2/M phase at IC50 after 48 hrs by flow cytometry analysis; type: functional, cell-based; in short: as §2
HCT-116 [10] = assay: Cell cycle arrest in human HCT116 cells assessed as accumulation at sub-G1 phase at 10 to 15 uM after 48 hrs by flow cytometry analysis; type: functional, cell-based; in short: as §2
HCT-116 [11] = assay: Induction of apoptosis in human HCT116 cells assessed as cleavage of PARP1 at 10 to 15 uM after 48 hrs by Western blot analysis; type: functional, cell-based
In short: (§3)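 Cells seeded two days before 48 h exposure; floating and attached cells harvested, lysed in ice-cold RIPA with PMSF, phosphatase and protease inhibitors; 20 µg protein by SDS-PAGE, PVDF transfer, milk blocking, primary antibody (p53 DO-1, p27 C-19, PARP-1 F-2) overnight, HRP secondary, chemiluminescence; band intensity quantified, β-actin loading control.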

HCT-116 [12] = assay: Cell cycle arrest in human HCT116 cells assessed as accumulation at S and G2/M phase at 5 to 10 uM after 48 hrs by flow cytometry analysis; type: functional, cell-based; in short: as §2
HCT-116 [13] = assay: Cell cycle arrest in human HCT116 cells assessed as increase of p27 expression at 5 to 10 uM after 48 hrs by Western blot analysis; type: functional, cell-based; in short: as §3
HCT-116 [14] = assay: Induction of apoptosis in human HCT116 cells assessed as cleavage of PARP1 at 5 to 10 uM after 48 hrs by Western blot analysis; type: functional, cell-based; in short: as §3
HCT-116 [15] = assay: Induction of morphological changes in human HCT116 cells assessed as floating cells at 10 to 100 uM after 48 hrs by microscopic analysis; type: functional, cell-based
HCT-116 [16] = assay: Cell cycle arrest in human HCT116 cells assessed as accumulation at sub-G1 phase at 5 to 10 uM after 48 hrs by flow cytometry analysis; type: functional, cell-based; in short: as §2
HCT-116 [17] = assay: Cell cycle arrest in human HCT116 cells assessed as increase of p53 expression at 5 to 10 uM after 48 hrs by Western blot analysis; type: functional, cell-based; in short: as §3

## COc1cc(OC)c(/C=C/C(=O)c2ccccc2O)c(OC)c1
HCT-116 [1]
  viability at 15 µM: 91.1%

## O=c1c(O)c(-c2ccccc2)oc2ccccc12 [FLAVONOL]
HCT-116 [1]
  viability at 15 µM: 64.6%

## COc1cc(/C=C/C(=O)c2ccccc2O)cc(OC)c1OC
HCT-116 [1]
  viability at 15 µM: 83.7%

## O=C(/C=C/c1cccc(F)c1)c1ccccc1O
HCT-116 [1]
  viability at 15 µM: 45.3%
HCT-116 [2]
  viability at 10 µM: 90.2%
HCT-116 [3]
  IC50: 14.5 µM

## COc1cc(-c2oc3ccccc3c(=O)c2O)cc(OC)c1OC
HCT-116 [1]
  viability at 15 µM: 70%

## Cc1cccc(-c2oc3ccccc3c(=O)c2O)c1
HCT-116 [1]
  viability at 15 µM: 38.7%

## COc1ccc(/C=C/C(=O)c2ccccc2O)cc1
HCT-116 [1]
  viability at 15 µM: 89.1%

## Cc1ccc(-c2oc3ccccc3c(=O)c2O)cc1
HCT-116 [1]
  viability at 15 µM: 59.3%

## O=C(/C=C/c1ccc(C(F)(F)F)cc1)c1ccccc1O
HCT-116 [4]
  Activity: inactive
HCT-116 [1]
  viability at 15 µM: 85.1%
HCT-116 [5]
  Activity: Active

## Cc1cccc(/C=C/C(=O)c2ccccc2O)c1
HCT-116 [1]
  viability at 15 µM: 85.9%

## O=c1c(O)c(-c2cccc(Br)c2)oc2ccccc12
HCT-116 [1]
  viability at 15 µM: 29.2%
HCT-116 [2]
  viability at 10 µM: 37.6%
HCT-116 [3]
  IC50: 7.5 µM

## O=c1c(O)c(-c2cccc(Cl)c2)oc2ccccc12
HCT-116 [1]
  viability at 15 µM: 32.9%
HCT-116 [2]
  viability at 10 µM: 43.8%
HCT-116 [3]
  IC50: 8.1 µM

## Cc1ccc(/C=C/C(=O)c2ccccc2O)cc1
HCT-116 [1]
  viability at 15 µM: 89.1%

## O=C(/C=C/c1ccccc1)c1ccccc1O [2'-HYDROXYCHALCONE]
HCT-116 [1]
  viability at 15 µM: 91.7%

## O=c1c(O)c(-c2ccc(O)c(O)c2)oc2cc(O)cc(O)c12 [QUERCETIN]
HCT-116 [6]
  viability at 30 µM: 59.7%

## O=c1c(O)c(-c2cccc(F)c2)oc2ccccc12
HCT-116 [1]
  viability at 15 µM: 45.9%
HCT-116 [2]
  viability at 10 µM: 60.9%
HCT-116 [3]
  IC50: 13 µM

## COc1ccc(-c2oc3ccccc3c(=O)c2O)cc1OC [3-HYDROXY-3',4'-DIMETHOXYFLAVONE]
HCT-116 [1]
  viability at 15 µM: 78.1%

## O=C(/C=C/c1ccc(F)cc1)c1ccccc1O
HCT-116 [1]
  viability at 15 µM: 74.9%
HCT-116 [2]
  viability at 10 µM: 85.2%
HCT-116 [3]
  IC50: 20.5 µM

## O=C(/C=C/c1ccc(Br)cc1)c1ccccc1O
HCT-116 [1]
  viability at 15 µM: 68.4%
HCT-116 [2]
  viability at 10 µM: 85.5%
HCT-116 [3]
  IC50: 19.1 µM

## O=c1c(O)c(-c2ccc(Cl)cc2)oc2ccccc12
HCT-116 [1]
  viability at 15 µM: 38%
HCT-116 [2]
  viability at 10 µM: 40.8%
HCT-116 [3]
  IC50: 6.8 µM

## COc1cccc(/C=C/C(=O)c2ccccc2O)c1
HCT-116 [1]
  viability at 15 µM: 89.6%

## O=C(/C=C/c1cccc(Cl)c1)c1ccccc1O
HCT-116 [1]
  viability at 15 µM: 37.5%
HCT-116 [2]
  viability at 10 µM: 75.8%
HCT-116 [3]
  IC50: 13.2 µM

## COc1cccc(/C=C/C(=O)c2ccccc2O)c1O
HCT-116 [1]
  viability at 15 µM: 84.7%

## O=C(/C=C/c1ccc(Cl)cc1)c1ccccc1O
HCT-116 [1]
  viability at 15 µM: 69.1%
HCT-116 [2]
  viability at 10 µM: 84.8%
HCT-116 [3]
  IC50: 20.9 µM

## COc1cccc(-c2oc3ccccc3c(=O)c2O)c1
HCT-116 [1]
  viability at 15 µM: 39.5%

## O=C(/C=C/c1cccc(Br)c1)c1ccccc1O
HCT-116 [1]
  viability at 15 µM: 29.6%
HCT-116 [5]
  Activity: Active
HCT-116 [2]
  viability at 10 µM: 48.4%
HCT-116 [7]
  Activity: Dose-dependent effect
HCT-116 [3]
  IC50: 10.9 µM
HCT-116 [8]
  Activity: Active
HCT-116 [9]
  Activity: Active
HCT-116 [10]
  Activity: Active
HCT-116 [11]
  Activity: Active

## COc1ccc(-c2oc3ccccc3c(=O)c2O)cc1
HCT-116 [1]
  viability at 15 µM: 96%

## COc1ccc(OC)c(-c2oc3ccccc3c(=O)c2O)c1
HCT-116 [1]
  viability at 15 µM: 76.6%

## COc1ccccc1-c1oc2ccccc2c(=O)c1O
HCT-116 [1]
  viability at 15 µM: 89.1%

## O=c1c(O)c(-c2ccc(F)cc2)oc2ccccc12
HCT-116 [1]
  viability at 15 µM: 49.2%
HCT-116 [2]
  viability at 10 µM: 61.1%
HCT-116 [3]
  IC50: 14.4 µM

## O=c1c(O)c(-c2ccc(Br)cc2)oc2ccccc12
HCT-116 [12]
  Activity: Active
HCT-116 [1]
  viability at 15 µM: 29.2%
HCT-116 [2]
  viability at 10 µM: 32.8%
HCT-116 [7]
  Activity: Dose-dependent effect
HCT-116 [13]
  Activity: Active
HCT-116 [3]
  IC50: 4.6 µM
HCT-116 [14]
  Activity: Active
HCT-116 [9]
  Activity: Active
HCT-116 [15]
  Activity: Active
HCT-116 [16]
  Activity: Active
HCT-116 [17]
  Activity: Active
